Measured values reported in ChEMBL document CHEMBL1142435, “Two-step synthesis of achiral dispiro-1,2,4,5-tetraoxanes with outstanding antimalarial activity, low toxicity, and high-stability profiles” (J Med Chem, 2008).

Assays:
[1] = system: Plasmodium falciparum; assay: Antimalarial activity against Plasmodium falciparum HB3; assay type: functional, organism-based
[2] = system: Plasmodium falciparum; assay: Antimalarial activity against Plasmodium falciparum TM4; assay type: functional, organism-based
[3] = system: Plasmodium falciparum; assay: Antimalarial activity against Plasmodium falciparum DD2; assay type: functional, organism-based
[4] = system: Plasmodium falciparum; assay: Antimalarial activity against Plasmodium falciparum V1/S; assay type: functional, organism-based; conditions: V1S
[5] = system: Plasmodium falciparum; assay: Antimalarial activity against Plasmodium falciparum K1; assay type: functional, organism-based
[6] = system: Plasmodium falciparum; assay: Antimalarial activity against Plasmodium falciparum GC03; assay type: functional, organism-based
[7] = system: Plasmodium falciparum; assay: Antimalarial activity against Plasmodium falciparum PH3; assay type: functional, organism-based
[8] = system: Plasmodium falciparum; assay: Antimalarial activity against Plasmodium falciparum 3D7; assay type: functional, organism-based
[9] = Chemical stability assessed as endoperoxide recovery after 48 hrs by iron degradation study; assay type: physicochemical; conditions: read-out: Stability
How it was run: (§1)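 Endoperoxide (1.0 equiv FeBr₂) was held in THF for 4, 8, 24 or 48 h. The residue was purified by flash column chromatography, and the percent recovery of starting endoperoxide was calculated.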

[10] = Chemical stability assessed as endoperoxide recovery after 8 hrs by iron degradation study; assay type: physicochemical; conditions: read-out: Stability; how it was run: as §1
[11] = Chemical stability assessed as endoperoxide recovery after 4 hrs by iron degradation study; assay type: physicochemical; conditions: read-out: Stability; how it was run: as §1
[12] = Chemical stability assessed as endoperoxide recovery after 24 hrs by iron degradation study; assay type: physicochemical; conditions: read-out: Stability; how it was run: as §1
[13] = Cytotoxicity against rat H9c(2-1) cells by resazurin reduction assay; assay type: cell-based; conditions: read-out: TC50 (the source's name)
How it was run: (§2)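 Cytotoxicity was read by resazurin reduction. A single full dose-response curve was built from 10 independent drug concentrations to give TOX₅₀.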

[14] = system: Salmonella typhimurium; assay: Genotoxicity against Salmonella Typhimurium NM2009 assessed as induction of umu operon expression in presence of rat liver S9 fraction; assay type: toxicity, organism-based; conditions: salmonella enterica subsp. enterica serovar typhimurium
How it was run: (§3)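 SOS/umu assay with rat liver S9-mix for metabolic activation. Tester strains carry plasmid pSK1002 with a umuC-lacZ fusion, and induced β-galactosidase activity is the read-out. Positive controls checked strain response. The highest concentration tested was 50 µM.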

[15] = Chemical stability in dichloromethane assessed as tetraoxane recovery after 7 days; assay type: physicochemical; conditions: read-out: Stability
[16] = Therapeutic index, ratio of TOX50 for human […] cells to IC50 Plasmodium falciparum 3D7; assay type: cell-based
How it was run: (§4)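 TOX₅₀ came from resazurin reduction, with single full dose-response curves over 10 independent concentrations. The index is TOX₅₀ divided by the IC₅₀ against the P. falciparum 3D7 isolate.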

[17] = Therapeutic index, ratio of TOX50 for human MRC5 cells to IC50 Plasmodium falciparum 3D7; assay type: cell-based; how it was run: as §4
[18] = Chemical stability in phosphate buffer assessed as tetraoxane recovery at pH 7.4 after 16 hrs; assay type: physicochemical; conditions: read-out: Stability
[19] = Therapeutic index, ratio of TOX50 for rat L6 cells to IC50 Plasmodium falciparum 3D7; assay type: cell-based; how it was run: as §4
[20] = system: Salmonella typhimurium; assay: Genotoxicity against Salmonella Typhimurium TA 1535/pSK1002 assessed as induction of umu operon expression; assay type: toxicity, organism-based; conditions: salmonella enterica subsp. enterica serovar typhimurium
[21] = Therapeutic index, ratio of TOX50 for african green monkey (Cercopithecus aethiops) Vero cells to IC50 Plasmodium falciparum 3D7; assay type: cell-based; how it was run: as §4
[22] = Cytotoxicity against human […] cells by resazurin reduction assay; assay type: cell-based; conditions: read-out: TC50 (the source's name); how it was run: as §2
[23] = Chemical stability in dichloromethane in presence of formic acid assessed as tetraoxane recovery after 7 days; assay type: physicochemical; conditions: dichloromethane with formic acid; read-out: Stability
[24] = Cytotoxicity against human MRC5 cells by resazurin reduction assay; assay type: cell-based; conditions: read-out: TC50 (the source's name); how it was run: as §2
[25] = Therapeutic index, ratio of TOX50 for rat H9c(2-1) cells to IC50 Plasmodium falciparum 3D7; how it was run: as §4
[26] = Chemical stability in water assessed as tetraoxane recovery after 7 days; assay type: physicochemical; conditions: read-out: Stability
[27] = Cytotoxicity against rat L6 cells by resazurin reduction assay; assay type: cell-based; conditions: read-out: TC50 (the source's name); how it was run: as §2
[28] = system: Salmonella typhimurium; assay: Genotoxicity against Salmonella Typhimurium NM2009 assessed as induction of umu operon expression; assay type: toxicity, organism-based; conditions: salmonella enterica subsp. enterica serovar typhimurium
[29] = system: Salmonella typhimurium; assay: Genotoxicity against Salmonella Typhimurium TA 1535/pSK1002 assessed as induction of umu operon expression in presence of rat liver S9 fraction; assay type: toxicity, organism-based; conditions: salmonella enterica subsp. enterica serovar typhimurium; how it was run: as §3
[30] = Cytotoxicity against african green monkey Vero cells by resazurin reduction assay; assay type: cell-based; conditions: chlorocebus sabaeus, read-out: TC50 (the source's name); how it was run: as §2
[31] = system: Plasmodium falciparum; assay: Antimalarial activity against Plasmodium falciparum
[32] = system: Plasmodium berghei; assay: Antimalarial activity against Plasmodium berghei ANKA infected mice (Mus musculus) by peroral dose; assay type: functional; conditions: po

CCN(CC)Cc1cc(Nc2ccnc3cc(Cl)ccc23)ccc1O
IC50 [1]: 5.9 nM | IC50 [2]: 6.4 nM | IC50 [3]: 6.1 nM | IC50 [4]: 7.7 nM | IC50 [5]: 10.2 nM | IC50 [6]: 4.5 nM | IC50 [7]: 4.7 nM

O=S(=O)(c1ccc(Cl)cc1)N1CCC2(CC1)OOC1(OO2)C2CC3CC(C2)CC1C3
IC50 [8]: 22.7 nM

CS(=O)(=O)N1CCC2(CC1)OOC1(CCCCCCCCCCC1)OO2
IC50 [8]: 27.8 nM

O=S(=O)(c1ccc(C(F)(F)F)cc1)N1CCC2(CC1)OOC1(OO2)C2CC3CC(C2)CC1C3
IC50 [8]: 20.7 nM

O=C(N1CCOCC1)N1CCC2(CC1)OOC1(OO2)C2CC3CC(C2)CC1C3
IC50 [8]: 4.7 nM

O=S(=O)(CC(F)(F)F)N1CCC2(CC1)OOC1(OO2)C2CC3CC(C2)CC1C3
IC50 [8]: 14.3 nM

O=C(CCc1ccc(S(=O)(=O)N2CCC3(CC2)OOC2(OO3)C3CC4CC(C3)CC2C4)cc1)NCCCCNc1ccc([N+](=O)[O-])c2nonc12
IC50 [8]: 16 nM

O=S(=O)(c1ccccc1)N1CCC2(CC1)COC1(OO2)C2CC3CC(C2)CC1C3 (centres undefined)
remaining at 48 h [9]: 43.2% | remaining at 8 h [10]: 84.9% | remaining at 4 h [11]: 96.8% | remaining at 24 h [12]: 56.7%

CC(C)S(=O)(=O)N1CCC2(CC1)OOC1(OO2)C2CC3CC(C2)CC1C3
IC50 [8]: 5.87 nM

CCS(=O)(=O)N1CCC2(CC1)OOC1(OO2)C2CC3CC(C2)CC1C3
IC50 [1]: 3.8 nM | CC50 [13]: > 50000 nM | IC50 [2]: 2.4 nM | IC50 [3]: 3 nM | Activity [14]: 0.95 | IC50 [4]: 2.7 nM | remaining at 168 h [15]: 96.2% | TI [16]: > 9090 | TI [17]: > 9090 | IC50 [5]: 3 nM | remaining at 16 h [18]: 93.2% | TI [19]: 5640 | Activity [20]: 1.03 | TI [21]: > 9090 | CC50 [22]: > 50000 nM | remaining at 168 h [23]: 92.3% | CC50 [24]: > 50000 nM | TI [25]: > 9090 | remaining at 168 h [26]: 97.8% | IC50 [6]: 3 nM | CC50 [27]: 31000 nM | Activity [28]: 1.07 | Activity [29]: 0.98 | IC50 [8]: 5.55 nM | CC50 [30]: > 50000 nM | IC50 [7]: 1.9 nM

CS(=O)(=O)N1CCC2(CC1)OOC1(OO2)C2CC3CC(C2)CC1C3
IC50 [8]: 10.2 nM

O=S(=O)(c1ccccc1)N1CCC2(CC1)OOC1(CCCCCCCCCCC1)OO2
IC50 [8]: 131 nM

CCS(=O)(=O)N1C2CCC1CC1(C2)OOC2(OO1)C1CC3CC(C1)CC2C3 (centres undefined)
IC50 [8]: 60.6 nM

O=S(=O)(c1ccccc1)N1CCC2(CC1)OCC1(OO2)C2CC3CC(C2)CC1C3 (centres undefined)
IC50 [8]: > 1000 nM

O=S(=O)(C1CC1)N1CCC2(CC1)OOC1(OO2)C2CC3CC(C2)CC1C3
CC50 [13]: > 50000 nM | Activity [14]: 1.07 | TI [16]: > 14300 | TI [17]: > 14300 | TI [19]: > 14300 | Activity [20]: 1.05 | TI [21]: > 14300 | CC50 [22]: > 50000 nM | CC50 [24]: > 50000 nM | TI [25]: > 14300 | CC50 [27]: > 50000 nM | Activity [28]: 1.09 | Activity [29]: 0.99 | IC50 [8]: 3.52 nM | CC50 [30]: > 50000 nM

O=S(=O)(c1ccccc1)N1CCC2(CC1)OOC1(O2)C2CC3CC(C2)CC1C3 (centres undefined)
remaining at 48 h [9]: 0% | remaining at 8 h [10]: 9% | remaining at 4 h [11]: 11% | remaining at 24 h [12]: 2.6% | IC50 [8]: 4.98 nM

O=S(=O)(c1ccc(F)cc1)N1CCC2(CC1)OOC1(OO2)C2CC3CC(C2)CC1C3
IC50 [8]: 16.7 nM

O=S(=O)(c1ccccc1)N1CCC2(CC1)OOC1(OO2)C2CC3CC(C2)CC1C3
remaining at 48 h [9]: 69% | remaining at 8 h [10]: 80.5% | remaining at 4 h [11]: 88.7% | remaining at 24 h [12]: 72% | IC50 [8]: 5.46 nM

O=C(CC1CCC2(CC1)OOC1(OO2)C2CC3CC(C2)CC1C3)N1CCOCC1 (centres undefined)
Activity [14]: 1.02 | IC50 [31]: 5.2 nM | Activity [20]: 1.04 | Activity [28]: 1.22 | Activity [29]: 0.98

CC(C)S(=O)(=O)N1CCC2(CC1)OOC1(CCCCCCCCCCC1)OO2
IC50 [8]: 86.4 nM

CCS(=O)(=O)N1CCC2(CC1)OOC1(CCCCCCCCCCC1)OO2
IC50 [8]: 29.1 nM

C[C@H]1[C@H](OC(=O)CCC(=O)O)O[C@@H]2OC3(C)CC[C@H]4[C@H](C)CC[C@@H]1[C@@]24OO3 (single isomer, unassigned) [SODIUM ARESUNATE]
IC50 [5]: 0.7 nM | IC50 [8]: 0.6 nM

Nc1ccc2cc3ccccc3cc2c1 [2-AMINOANTHRACENE]
Activity [14]: 6.09 | Activity [20]: 1.1 | Activity [28]: 1.08 | Activity [29]: 7.34

C[C@@H]1CC[C@H]2[C@@H](C)C(=O)O[C@@H]3O[C@@]4(C)CC[C@@H]1[C@]32OO4 [ARTEMISININ]
IC50 [8]: 9.2 nM | ED50 [32]: 8.42 mg/kg
